An excerpt weighted towards active compounds, which were near 5.1% of everything screened.
STAT1 activator = STAT1 signaling activators, primary screen, cell-based, HTS, luciferase reporter; hit rate 2.6% among 200,000; activation (% of control), % at 5.5 µM; NIH 3T3 STAT1-luciferase reporter, IFN-gamma, luminescence; 100% = IFN-gamma alone, no compound; AID 932, 2007;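 active = activation above the screen-wide mean activation plus 3 SD, cut at about 130% in these data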
APP 5'UTR act = activators of APP 5'UTR luciferase reporter, primary screen, SH-SY5Y cells. SH-SY5Y APP 5'UTR luciferase reporter, luminescence; zero percent = DMSO vehicle wells. activation, % at 2 µM. hit rate 1% among 190,000;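 active = activation above a set limit, based on mean plus 3 SD of controls, cut at about 140% in these data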
STAT3 inh = IL-6 driven STAT3 reporter inhibitors, primary screen, U3A cells, luciferase, luminescence, MLSCN library; hit rate 0.89% among 190,000; IL-6 STAT3-luciferase reporter; host cell line lacks STAT1; inhibition, % at 5.5 µM;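 active = inhibition above the mean inhibition across all screened compounds plus 3 SD, cut at about 44% in these data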
STAT3 act = IL-6 driven STAT3 reporter potentiators, primary screen, U3A cells, luciferase, luminescence, MLSCN library | IL-6 STAT3-luciferase reporter; 100% = signal with IL-6 EC80 alone | activation (% of control), % at 5.6 µM | hit rate 0.91% among 190,000 | AID 871, 2007;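 active = activation above the screen-wide mean of compound activation plus 3 SD, cut at about 130% in these data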
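Material: STAT1-lacking human U3A cells, STAT3 luciferase reporter | Benchmarks: IL-6-only wells as 100% reference | Probe or stimulus: IL-6 (33 ng/mL) | Timing: Compound 1 h, then IL-6 6 h at 37 °C | Detection: Luminescence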
STAT1 blocker = STAT1 signaling inhibitors, primary screen, cell-based, HTS, luciferase reporter. NIH 3T3 STAT1-luciferase reporter, IFN-gamma, luminescence. AID 920, 2007. inhibition, % at 5.5 µM. hit rate 0.35% among 200,000;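 active = inhibition above a set limit, the mean inhibition across all tested compounds plus 3 SD, cut at about 34% in these data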
NF-kB neuron act = activators of NF-kB expression in neurons, primary screen, cell-based, HTS; human neuronal cells, NF-kB reporter expression; stronger effect = higher value; fold change at 12.5 µM; hit rate 1.6% among 190,000; AID 1239, 2008; in the data active = fold change above about 3.3
STAT1 act conf = STAT1 signaling activators, confirmation, cell-based, HTS, luciferase reporter; hit rate 97% among 1,200; AID 1262, 2008; activation (% of control), % at 5.7 µM; NIH 3T3 STAT1-luciferase reporter, IFN-gamma potentiation, luminescence; 100% = IFN-gamma EC80 alone, no compound; shares compounds with STAT1 activator;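 active = activation above a set limit carried over from the earlier primary STAT1 screen, cut at about 140% in these data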
NFkB act STAT1ct = NF-kB reporter activators, TNF-alpha stimulated, counter-screen for STAT1 activator project, cell-based, HEK293T, luciferase luminescence | shares compounds with STAT1 activator | 100% = TNF-alpha with vehicle only | activation (% of control), % at 5.7 µM | hit rate 43% among 1,200;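 active = activation above the mean of solvent-only control wells plus 3 SD, set per campaign, cut at about 130% in these data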;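 also: TNF-alpha given at a submaximal dose yielding about 80% of full reporter signal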
STAT3 act 2 = STAT3 reporter activation by STAT1 hits, confirmation, counter-screen for STAT1 activator project, U3A cells, luciferase, luminescence. activation (% of control), % at 5.7 µM. shares compounds with STAT1 activator. hit rate 46% among 1,200. IL-6; cells lack STAT1; 100 = IL-6 alone, no compound effect;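 active = activation above the solvent-only control well mean plus 3 SD, set per plate batch, cut at about 110% in these data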;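 also: higher means more STAT3 reporter activation so hits are non-selective activators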
Of the large screens only hits and unclear results are named; the others gave an inactive call (follow-up assays come after a bar, where shown).

CN(c1ccccc1)c1ccc(/C=N/N2CCOCC2)cc1	STAT1 activator 172, NF-kB neuron act 6.8 | STAT1 act conf 197 | NFkB act STAT1ct inactive | STAT3 act 2 inactive
CCNC(=S)/N=C(\N)Nc1nc(C)c2cc(C)ccc2n1	STAT1 activator 182 | STAT1 act conf 179 | NFkB act STAT1ct 141 | STAT3 act 2 125
Cc1ccccc1N(CC(=O)Nc1ccc(F)cc1)S(C)(=O)=O	none
Cc1ccc2nc(-c3ccc(NC(=O)CN(c4ccccc4C)S(C)(=O)=O)cc3)sc2c1	STAT1 activator 152.8, APP 5'UTR act 195.3, NF-kB neuron act 3.85 | STAT1 act conf 218.2 | NFkB act STAT1ct inactive | STAT3 act 2 inactive
CC(C)(C)c1csc(NNC(=O)c2ccc(Br)cc2)n1	none
Cc1cc(C(=O)O)ccc1-n1c(C)cc(/C=C(/C#N)C(=O)Nc2ccccc2)c1C	none
CNC(=O)c1sc2nc(-c3ccc(OC)cc3)cn2c1C	STAT1 activator 164, APP 5'UTR act 146, NF-kB neuron act 4.8 | STAT1 act conf 188 | NFkB act STAT1ct 135 | STAT3 act 2 inactive
CC(C)CNc1c(N)c(=O)oc2ccccc12	none
COc1ccc(CNC(=O)CSc2ccsc2[N+](=O)[O-])cc1	none
CCOC(=O)C1(CCc2ccccc2)CCN(C(=O)Cc2nonc2C)CC1	none
Cc1ccc(N=Nc2c(N)nn(-c3ccccc3)c2N)cc1	STAT1 activator 154.6, NF-kB neuron act 5.96 | STAT1 act conf 179.8 | NFkB act STAT1ct 138.0 | STAT3 act 2 inactive
CCN(c1ccccc1)S(=O)(=O)c1ccc(NC(=O)c2ccco2)cc1	none
Cc1cccnc1Nc1nc(-c2ccccn2)cs1	STAT1 activator 256.5, NF-kB neuron act 7.53 | STAT1 act conf 260.6 | NFkB act STAT1ct 168.5 | STAT3 act 2 inactive
O=C(Nc1ccc(-c2nc3ccccc3o2)cc1)c1cccnc1	STAT1 activator 166 | STAT1 act conf 185 | NFkB act STAT1ct 146 | STAT3 act 2 inactive
COc1ccc(Nc2oc(-c3ccc(Cl)cc3)nc2C#N)cc1	STAT1 activator 173.7, NF-kB neuron act 3.3 | STAT1 act conf 208.5 | NFkB act STAT1ct 134.7 | STAT3 act 2 124.3
COc1ccc2c(c1OC)C(=O)OC2Nc1nc(-c2ccc(-c3ccccc3)cc2)cs1 (stereo not given)	STAT1 activator 181, APP 5'UTR act 179, NF-kB neuron act 11 | STAT1 act conf 232 | NFkB act STAT1ct 135 | STAT3 act 2 inactive
COc1c(Cl)cc(Cl)cc1C(=O)Nc1ccc(C(=O)O)cc1	none
Cc1cccc2c1-c1sc(C(=O)Nc3nccs3)cc1CO2	STAT1 activator 160 | STAT1 act conf 190 | NFkB act STAT1ct inactive | STAT3 act 2 inactive
COC(=O)c1sc2nc3c(cc2c1N)CCCC3	STAT1 activator 165, APP 5'UTR act 164, NF-kB neuron act 8.2 | STAT1 act conf 227 | NFkB act STAT1ct 148 | STAT3 act 2 inactive
CN(C)c1nc(N)c([N+](=O)[O-])c(NCc2ccccc2)n1	none
C=CCn1c(SCC(=O)Nc2ccc(-c3nc4ccc(C)cc4s3)cc2)nnc1-c1ccccc1	STAT1 activator 155.6, APP 5'UTR act 146.0 | STAT1 act conf 198.2 | NFkB act STAT1ct inactive | STAT3 act 2 inactive
CCCn1nnc(NC(=O)c2cc3ccccc3o2)n1	none
O=P(O)(CN1CCCCCC1)CN1CCCCCC1	STAT1 activator 153 | STAT1 act conf inactive | NFkB act STAT1ct inactive | STAT3 act 2 inactive
Cc1cc(C(=O)CSc2nnnn2C)c(C)n1C1CC1	none
Cc1ccc(/C(N)=N/OC(=O)c2cccs2)cc1	STAT1 activator 164 (no result: APP 5'UTR act) | STAT1 act conf 188 | NFkB act STAT1ct 142 | STAT3 act 2 116
O=C(COC(=O)[C@@H]1CC(O)CN1S(=O)(=O)c1ccc2c(c1)OCCO2)NCc1ccc(F)cc1 (stereo not given in full)	none
CSC1=NCCN1CCOc1ccccc1	none
Cc1ccc(S(=O)(=O)N[C@H](C(=O)OCC(=O)N2N=C(c3ccc(Cl)cc3)CC2c2ccco2)C(C)C)cc1 (stereo not given in full)	none
CC(/C=N/NC(=O)c1sc(N)nc1C)=C\c1ccccc1	STAT1 activator 152.6 | STAT1 act conf 146.1 | NFkB act STAT1ct inactive | STAT3 act 2 inactive
Cc1ccc2nc(NC(=O)c3ccc(Cl)s3)sc2c1	STAT1 activator 152.5, NF-kB neuron act 5.29 | STAT1 act conf 248.8 | NFkB act STAT1ct 137.8 | STAT3 act 2 inactive
Cc1[nH]n(C(N)=S)c(=O)c1N=Nc1ccc2ccccc2c1	STAT1 activator 172, NF-kB neuron act 5.9 | STAT1 act conf 208 | NFkB act STAT1ct inactive | STAT3 act 2 146
CCCCCCOc1ccc(/C(N)=N/O)cc1	STAT1 activator 161.1, NF-kB neuron act 6.79 | STAT1 act conf 156.6 | NFkB act STAT1ct inactive | STAT3 act 2 120.8
O=C(CCS(=O)(=O)c1ccccc1)NC12CC3CC(CC(C3)C1)C2	STAT1 activator 151 | STAT1 act conf 184 | NFkB act STAT1ct 133 | STAT3 act 2 128
Cn1c(-c2ccc(Cl)cc2)cnc1N	none
COc1ccc(-c2nc3ccc([N+](=O)[O-])cc3[nH]2)cc1	STAT1 activator 181.9, APP 5'UTR act 160.4, NF-kB neuron act 8.66 | STAT1 act conf 251.3 | NFkB act STAT1ct inactive | STAT3 act 2 inactive
Nc1ccc(Nc2nc(-c3cccs3)cs2)cc1	STAT1 activator 159.9, APP 5'UTR act 311.4 | STAT1 act conf 167.6 | NFkB act STAT1ct 141.9 | STAT3 act 2 inactive
Cc1ccccc1NCc1ccccc1O	none
COc1ccc(-c2cc(C(=O)Nc3ccccc3)on2)cc1	STAT1 activator 178.9 | STAT1 act conf 156.5 | NFkB act STAT1ct inactive | STAT3 act 2 inactive
